Reference: ChEMBL document CHEMBL1782004, “Pyrimidine nucleotides with 4-alkyloxyimino and terminal tetraphosphate δ-ester modifications as selective agonists of the P2Y(4) receptor” (J Med Chem, 2011)
The source made the active and inactive calls. The rule behind the calls is not given here.

Columns and labels:
[1] = molecular target: T1, P2Y purinoceptor 6 (Homo sapiens, UniProt Q15077); test: Agonist activity at human recombinant P2Y6 receptor expressed in human 1321N1 cells assessed as [3H]inositol phosphate production at 10 uM after 30 mins by scintillation proximity assay; assay type: functional, cell-based
[2] = molecular target: T2, P2Y purinoceptor 2 (Homo sapiens, UniProt P41231); test: Agonist activity at human recombinant P2Y2 receptor expressed in human 1321N1 cells assessed as [3H]inositol phosphate production after 30 mins by scintillation proximity assay; assay type: functional, cell-based
Method in brief: (§1)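 Stable 1321N1 human astrocytoma lines expressing human P2Y2, P2Y4 or P2Y6 were seeded at 20,000 cells/well two days ahead. Cells were then challenged with agonist in HEPES pH 7.3/HBSS containing LiCl for 30 min at 37°C. The reaction was stopped with ice-cold 50 mM formic acid and [3H]inositol phosphates were read by SPA.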

[3] = molecular target: T3, P2Y purinoceptor 4 (Homo sapiens, UniProt P51582); test: Agonist activity at human recombinant P2Y4 receptor expressed in human 1321N1 cells assessed as [3H]inositol phosphate production after 30 mins by scintillation proximity assay; assay type: functional, cell-based
Method in brief: as §1, with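 “ahead. They were labelled for 16 h with 1.0 μCi myo-[3H]inositol in serum-free, inositol-free DMEM.” for “ahead.”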

[4] = molecular target: T1, P2Y purinoceptor 6; test: Agonist activity at human recombinant P2Y6 receptor expressed in human 1321N1 cells assessed as [3H]inositol phosphate production after 30 mins by scintillation proximity assay; assay type: functional, cell-based
Method in brief: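 1321N1 astrocytoma cells stably expressing human P2Y6, seeded 2 days ahead and labelled 16 h with myo-[3H]inositol in serum-free inositol-free DMEM. Agonist added as five-fold concentrate in HEPES pH 7.3/HBSS with 50 mM LiCl, 30 min at 37°C. Stopped with ice-cold 50 mM formic acid. EC50 from four-parameter logistic fit; triplicates, three to six experiments; UDP reference curve.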

[5] = molecular target: T3, P2Y purinoceptor 4; test: Agonist activity at human recombinant P2Y4 receptor expressed in human 1321N1 cells assessed as [3H]inositol phosphate production at 10 uM after 30 mins by scintillation proximity assay; assay type: functional, cell-based
[6] = molecular target: T2, P2Y purinoceptor 2; test: Agonist activity at human recombinant P2Y2 receptor expressed in human 1321N1 cells assessed as [3H]inositol phosphate production at 10 uM after 30 mins by scintillation proximity assay; assay type: functional, cell-based
[7] = molecular target: T2, P2Y purinoceptor 2; test: Ratio of EC50 for human recombinant P2Y2 receptor expressed in human 1321N1 cells to EC50 for human recombinant P2Y4 receptor expressed in human 1321N1 cells; assay type: cell-based
[8] = tested on: 1321-N1; test: Ratio of EC50 for human recombinant P2Y6 receptor expressed in human 1321N1 cells to EC50 for human recombinant P2Y4 receptor expressed in human 1321N1 cells; assay type: cell-based
[9] = molecular target: T3, P2Y purinoceptor 4; test: Agonist activity at human P2Y4; assay type: functional
[10] = Ratio of EC50 for P2Y4 to EC50 for P2Y2
[11] = Ratio of EC50 for P2Y6 to EC50 for P2Y2
[12] = tested on: Oocyte; test: Ratio of EC50 for rat P2Y2 expressed in Xenopus oocytes to EC50 for rat P2Y4 expressed in Xenopus oocytes; assay type: cell-based
[13] = molecular target: T2, P2Y purinoceptor 2; test: Agonist activity at human P2Y2; assay type: functional

T2 sequence (P41231 whole entry): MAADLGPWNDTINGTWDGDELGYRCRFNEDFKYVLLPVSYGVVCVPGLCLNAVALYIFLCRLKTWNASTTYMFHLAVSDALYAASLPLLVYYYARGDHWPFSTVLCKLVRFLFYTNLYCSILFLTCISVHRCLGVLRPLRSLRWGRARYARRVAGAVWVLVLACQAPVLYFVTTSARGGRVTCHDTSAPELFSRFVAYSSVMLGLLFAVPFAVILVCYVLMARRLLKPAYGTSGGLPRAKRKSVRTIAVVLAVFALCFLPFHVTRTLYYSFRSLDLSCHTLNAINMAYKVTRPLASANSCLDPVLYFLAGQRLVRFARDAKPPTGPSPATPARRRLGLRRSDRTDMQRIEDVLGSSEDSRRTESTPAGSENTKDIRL
T3 sequence (P51582 whole entry): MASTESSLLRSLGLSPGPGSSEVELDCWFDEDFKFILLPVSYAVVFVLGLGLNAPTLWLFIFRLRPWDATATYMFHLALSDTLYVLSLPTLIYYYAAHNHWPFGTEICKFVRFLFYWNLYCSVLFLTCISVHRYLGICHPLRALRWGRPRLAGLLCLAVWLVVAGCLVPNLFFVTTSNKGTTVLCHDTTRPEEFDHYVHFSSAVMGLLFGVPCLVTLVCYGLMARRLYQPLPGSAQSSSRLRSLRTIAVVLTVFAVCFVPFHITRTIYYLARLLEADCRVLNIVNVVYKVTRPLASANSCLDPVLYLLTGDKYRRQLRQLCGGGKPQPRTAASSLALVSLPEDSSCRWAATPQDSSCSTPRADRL
T1 sequence (Q15077 whole entry): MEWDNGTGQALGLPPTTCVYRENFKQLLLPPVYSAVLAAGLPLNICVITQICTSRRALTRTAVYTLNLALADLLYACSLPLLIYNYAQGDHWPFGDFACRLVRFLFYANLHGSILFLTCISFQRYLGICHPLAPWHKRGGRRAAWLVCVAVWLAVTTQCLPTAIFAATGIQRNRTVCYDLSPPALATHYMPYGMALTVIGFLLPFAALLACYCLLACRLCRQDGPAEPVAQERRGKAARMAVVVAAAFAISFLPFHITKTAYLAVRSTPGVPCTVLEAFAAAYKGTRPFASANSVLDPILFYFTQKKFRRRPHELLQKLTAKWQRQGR

Activity [1]	EC50 [2] [nM]	EC50 [3] [nM]	EC50 [4] [nM]	SMILES	other results
< 50%	–	–	–	CC(C)(C)O/N=c1/ccn([C@@H]2O[C@H](COP(=O)(O)OP(=O)(O)OP(=O)(O)O)[C@@H](O)[C@H]2O)c(=O)[nH]1	–
–	1890	910	5460	CC(=O)N[C@H]1[C@@H](OP(=O)(O)OP(=O)(O)OP(=O)(O)OP(=O)(O)OC[C@H]2O[C@@H](n3ccc(=O)[nH]c3=O)[C@H](O)[C@@H]2O)O[C@H](CO)[C@@H](O)[C@@H]1O	–
< 50%	–	–	–	O=c1ccn([C@@H]2O[C@H](COP(=O)(O)OP(=O)(O)OP(=O)(O)OP(=O)(O)O[C@H]3O[C@H](CO)[C@@H](O)[C@H](O)[C@H]3F)[C@@H](O)[C@H]2O)c(=O)[nH]1	Activity [5]: < 50%; Activity [6]: < 50%
–	640	23	740	O=c1nc(NOCCCc2ccccc2)ccn1[C@@H]1O[C@H](COP(=O)(O)OP(=O)(O)OP(=O)(O)O)[C@@H](O)[C@H]1O	–
–	2770	620	4900	O=c1ccn([C@@H]2O[C@H](COP(=O)(O)OP(=O)(O)OP(=O)(O)OP(=O)(O)O[C@H]3OC[C@@H](O)[C@H](O)[C@H]3O)[C@@H](O)[C@H]2O)c(=O)[nH]1	–
–	770	183	1170	O=c1ccn([C@@H]2O[C@H](COP(=O)(O)OP(=O)(O)OP(=O)(O)OP(=O)(O)O[C@H]3O[C@H](CO)[C@@H](O)[C@@H](O)[C@H]3O)[C@@H](O)[C@H]2O)c(=O)[nH]1	–
–	500	310	1440	CONc1ccn([C@@H]2O[C@H](COP(=O)(O)OP(=O)(O)OP(=O)(O)OP(=O)(O)O[C@H]3O[C@H](CO)[C@@H](O)[C@H](F)[C@H]3O)[C@@H](O)[C@H]2O)c(=O)n1	–
–	–	–	–	O=c1[nH]/c(=N\OCCc2ccccc2)ccn1[C@@H]1O[C@H](COP(=O)(O)OP(=O)(O)OP(=O)(O)O)[C@@H](O)[C@H]1O	Ratio EC50 [7]: 16; Ratio EC50 [8]: 17
inactive	–	–	–	O=c1ccn([C@@H]2O[C@H](COP(=O)(O)OP(=O)(O)C(Cl)(Cl)P(=O)(O)OP(=O)(O)O[C@H]3O[C@H](CO)[C@@H](O)[C@H](O)[C@H]3O)[C@@H](O)[C@H]2O)c(=O)[nH]1	Activity [5]: inactive; Activity [6]: < 50%
–	–	–	–	O=c1[nH]/c(=N\OCCCc2ccccc2)ccn1[C@@H]1O[C@H](COP(=O)(O)OP(=O)(O)OP(=O)(O)O)[C@@H](O)[C@H]1O	Ratio EC50 [7]: 28; Ratio EC50 [8]: 32
inactive	–	–	–	O=c1ccn([C@@H]2O[C@H](COP(=O)(O)OP(=O)(O)C(Cl)(Cl)P(=O)(O)O)[C@@H](O)[C@H]2O)c(=S)[nH]1	Activity [5]: inactive
< 50%	–	–	–	COc1ccc(OP(=O)(O)OP(=O)(O)OP(=O)(O)OP(=O)(O)OC[C@H]2O[C@@H](n3ccc(=O)[nH]c3=O)[C@H](O)[C@@H]2O)cc1	Activity [5]: < 50%; Activity [6]: < 50%
–	3900	7300	–	O=c1ccn([C@@H]2O[C@H](COP(=O)(O)OP(=O)(O)OP(=O)(O)OP(=O)(O)O)[C@@H](O)[C@H]2O)c(=O)[nH]1	–
–	–	–	–	O=c1ccn([C@@H]2O[C@H](COP(=O)(O)OP(=O)(O)OP(=O)(O)OP(=O)(O)OC[C@H]3O[C@@H](n4ccc(=O)[nH]c4=O)[C@H](O)[C@@H]3O)[C@@H](O)[C@H]2O)c(=O)[nH]1 [DIQUAFOSOL TETRASODIUM]	EC50 [9]: 870 nM
–	1500	2110	–	CC(C)(C)ONc1ccn([C@@H]2O[C@H](COP(=O)(O)OP(=O)(O)OP(=O)(O)O)[C@@H](O)[C@H]2O)c(=O)n1	–
–	2640	670	7510	O=c1[nH]/c(=N\OCc2ccccc2)ccn1[C@@H]1O[C@H](COP(=O)(O)OP(=O)(O)OP(=O)(O)OP(=O)(O)O[C@H]2O[C@H](CO)[C@@H](O)[C@H](F)[C@H]2O)[C@@H](O)[C@H]1O	–
–	–	–	–	O=c1ccn([C@@H]2O[C@H](COP(=O)(O)OP(=O)(O)OP(=O)(O)OP(=O)(O)O[C@H]3O[C@H](CO)[C@@H](O)[C@H](O)[C@H]3O)[C@@H](O)[C@H]2O)c(=O)[nH]1	Ratio EC50 [10]: 7; Ratio EC50 [11]: 26
–	–	–	–	O=P(O)(O)OP(=O)(O)OP(=O)(O)OC[C@H]1O[C@@H](n2cnc3c(O)ncnc32)[C@H](O)[C@@H]1O	Ratio EC50 [12]: 13
–	490	227	1650	O=C(O)[C@H]1O[C@H](OP(=O)(O)OP(=O)(O)OP(=O)(O)OP(=O)(O)OC[C@H]2O[C@@H](n3ccc(=O)[nH]c3=O)[C@H](O)[C@@H]2O)[C@H](O)[C@@H](O)[C@@H]1O	–
–	–	–	–	[N-]=[N+]=N[C@@H]1[C@H](O)[C@@H](COP(=O)(O)OP(=O)(O)OP(=O)(O)O)O[C@H]1n1ccc(=O)[nH]c1=O	EC50 [13]: 5 µM
–	55	80	–	O=c1ccn([C@@H]2O[C@H](COP(=O)(O)OP(=O)(O)OP(=O)(O)O)[C@@H](O)[C@H]2O)c(=O)[nH]1 [URIDINE TRIPHOSPHATE]	–
–	620	220	1640	O=c1ccn([C@@H]2O[C@H](COP(=O)(O)OP(=O)(O)OP(=O)(O)OP(=O)(O)O[C@H]3O[C@H](CO)[C@@H](F)[C@H](O)[C@H]3O)[C@@H](O)[C@H]2O)c(=O)[nH]1	–
–	3720	4480	12100	O=c1ccn([C@@H]2O[C@H](COP(=O)(O)OP(=O)(O)OP(=O)(O)OP(=O)(O)O[C@H]3O[C@H](CO)[C@@H](O)[C@H](O)[C@@H]3O)[C@@H](O)[C@H]2O)c(=O)[nH]1	–
< 50%	–	–	–	COc1cccc(OP(=O)(O)OP(=O)(O)OP(=O)(O)OP(=O)(O)OC[C@H]2O[C@@H](n3ccc(=O)[nH]c3=O)[C@H](O)[C@@H]2O)c1	Activity [5]: inactive; Activity [6]: < 50%
–	710	62	950	O=c1ccn([C@@H]2O[C@H](COP(=O)(O)OP(=O)(O)OP(=O)(O)OP(=O)(O)O[C@H]3O[C@H](CO)[C@@H](O)[C@H](F)[C@H]3O)[C@@H](O)[C@H]2O)c(=O)[nH]1	Ratio EC50 [7]: 11.5; Ratio EC50 [8]: 15.3
–	940	–	–	O=c1ccn([C@@H]2O[C@H](COP(=O)(O)OP(=O)(O)OP(=O)(O)OP(=O)(O)O[C@H]3O[C@H](CO)[C@H](O)[C@H](O)[C@H]3O)[C@@H](O)[C@H]2O)c(=O)[nH]1	–

SMILES	Activity [1]	EC50 [2] [nM]	EC50 [3] [nM]	EC50 [4] [nM]	other results
O=c1ccn([C@@H]2O[C@H](COP(=O)(O)OP(=O)(O)OP(=O)(O)OP(=O)(O)Oc3cccc([N+](=O)[O-])c3)[C@@H](O)[C@H]2O)c(=O)[nH]1	< 50%	3330	2540	–	–
O=c1ccn([C@@H]2O[C@H](COP(=O)(O)OP(=O)(O)OP(=O)(O)OP(=O)(O)Oc3cccc(Cl)c3)[C@@H](O)[C@H]2O)c(=O)[nH]1	–	840	–	3690	Activity [5]: inactive
O=c1ccn([C@@H]2O[C@H](COP(=O)(O)OP(=O)(O)OP(=O)(O)OP(=O)(O)Oc3ccccc3)[C@@H](O)[C@H]2O)c(=O)[nH]1	inactive	2760	–	–	Activity [5]: inactive
O=c1ccn([C@@H]2O[C@H](COP(=O)(O)OP(=O)(O)OP(=O)(O)OP(=O)(O)Oc3ccc(Cl)cc3)[C@@H](O)[C@H]2O)c(=O)[nH]1	–	6600	–	–	–
O=c1ccn([C@@H]2O[C@H](COP(=O)(O)OP(=O)(O)OP(=O)(O)OP(=O)(O)Oc3ccc([N+](=O)[O-])cc3)[C@@H](O)[C@H]2O)c(=O)[nH]1	< 50%	4850	–	–	Activity [5]: < 50%
O=c1ccn([C@@H]2O[C@H](COP(=O)(O)OP(=O)(O)C(Cl)(Cl)P(=O)(O)O)[C@@H](O)[C@H]2O)c(=O)[nH]1	< 50%	9600	–	–	Activity [5]: inactive
